Reference: ChEMBL document CHEMBL1127665, “Synthesis and antibacterial activity of new quinolones containing a 7-[3-(1-amino-1-methylethyl)-1-pyrrolidinyl] moiety. Gram-positive agents with excellent oral activity and low side-effect potential” (J Med Chem, 1994)
Values after ≈ are worked out from the molar mass of the structure shown.

How the values were obtained:
Staphylococcus aureus [1] = test: Minimum inhibitory concentration against Staphylococcus aureus H 228; type: functional
How it was run: (§1)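 Tested by microtitration against a panel of 10 Gram-positive and Gram-negative organisms. MIC is reported in μg/mL.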

Providencia rettgeri = test: Minimum inhibitory concentration against M1771 strain of Providencia rettgeri; type: functional; how it was run: as §1
Staphylococcus aureus [2] = test: Minimum inhibitory concentration against Staphylococcus aureus UC-76; type: functional; how it was run: as §1
Escherichia coli = test: Minimum inhibitory concentration against Escherichia coli Vogel; type: functional; how it was run: as §1
Enterococcus faecalis = test: Minimum inhibitory concentration against Streptococcus faecalis MGH-2; type: functional; how it was run: as §1
Streptococcus pyogenes = test: Minimum inhibitory concentration against Streptococcus pyogenes C203; type: functional; how it was run: as §1
Streptococcus pneumoniae = test: Minimum inhibitory concentration tested against Streptococcus pneumoniae SV-1; type: functional; how it was run: as §1
Mus musculus [3] = test: In vivo antibacterial activity against Escherichia coli after following oral administration; type: functional; conditions: read-out: PD50
How it was run: (§2)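 Acute lethal systemic infection in female Charles River CD-1 mice. Compound given orally or subcutaneously. Potency expressed as median protective dose (PD50, mg/kg), the dose preventing death in 50% of animals.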

Mus musculus [4] = test: In vivo antibacterial activity against Streptococcus pyogenes after following oral administration; type: functional; conditions: read-out: PD50; how it was run: as §2
Enterobacter cloacae = test: Minimum inhibitory concentration against Enterobacter cloacae MA 2646; type: functional
Mus musculus [5] = test: In vivo antibacterial activity against Streptococcus pyogenes after following subcutaneous administration; type: functional; conditions: sc, read-out: PD50; how it was run: as §2
Mus musculus [6] = test: In vivo antibacterial activity against Escherichia coli after following subcutaneous administration; type: functional; conditions: sc, read-out: PD50; how it was run: as §2
Pseudomonas aeruginosa = test: Minimum inhibitory concentration against U1-18 cell line from Pseudomonas aeruginosa; type: functional; how it was run: as §1
V79 = test: Clonogenic cytotoxicity against Hamster V-79 cells; type: cell-based; conditions: Cricetulus griseus
Klebsiella pneumoniae = test: Minimum inhibitory concentration against Klebsiella pneumoniae MGH-2; type: functional; how it was run: as §1
[7] = The no effect dose (NED) for phototoxicity in mouse; type: organism-based; conditions: in vivo, read-out: NED
How it was run: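 Female CD-1 mice were depilated and dosed orally, with five animals per dose plus controls. After each dose the mice were exposed to UVA for 3 h. This was repeated daily for 4 days. Any redness or erythema relative to control was scored positive. The value is the highest dose producing no effect, in mg/kg.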

| Compound | MIC (Staphylococcus aureus [1]) | MIC (Providencia rettgeri) | MIC (Staphylococcus aureus [2]) | MIC (Escherichia coli) | MIC (Enterococcus faecalis) | MIC (Streptococcus pyogenes) | MIC (Streptococcus pneumoniae) | ED50 (Mus musculus [3]) | ED50 (Mus musculus [4]) | MIC (Enterobacter cloacae) | ED50 (Mus musculus [5]) | ED50 (Mus musculus [6]) | MIC (Pseudomonas aeruginosa) | IC50 (V79) | MIC (Klebsiella pneumoniae) | NOAEL [7] |
| --- | --- | --- | --- | --- | --- | --- | --- | --- | --- | --- | --- | --- | --- | --- | --- | --- |
| COc1c(N2CC[C@@H](C(C)(C)N)C2)c(F)cc2c(=O)c(C(=O)O)cn(C3CC3)c12.Cl | 0.013 mg/L | 0.4 mg/L | 0.003 mg/L | 0.1 mg/L | 0.013 mg/L | 0.003 mg/L | 0.003 mg/L | 26 mg/kg | 2 mg/kg | 0.1 mg/L | 0.6 mg/kg | 3 mg/kg | 1.6 mg/L | 18 mg/L | 0.2 mg/L |  |
| CC(C)(N)[C@@H]1CCN(c2cc3c(cc2F)c(=O)c(C(=O)O)cn3C2CC2)C1.Cl | 0.05 mg/L | 0.2 mg/L | 0.006 mg/L | 0.05 mg/L | 0.025 mg/L | 0.003 mg/L | 0.003 mg/L | 18 mg/kg | 20 mg/kg | 0.05 mg/L | 1 mg/kg | 2 mg/kg | 0.8 mg/L | 190 mg/L | 0.1 mg/L |  |
| CC(C)(N)[C@H]1CCN(c2cc3c(cc2F)c(=O)c(C(=O)O)cn3C2CC2)C1.Cl | 0.4 mg/L | 1.6 mg/L | 0.1 mg/L | 0.4 mg/L | 0.4 mg/L | 0.2 mg/L | 0.2 mg/L |  | > 100 mg/kg | 0.4 mg/L | 13 mg/kg |  | 3.1 mg/L |  | 0.8 mg/L |  |
| CC(C)(N)[C@H]1CCN(c2nc3c(cc2F)c(=O)c(C(=O)O)cn3-c2ccc(F)cc2F)C1.Cl | 0.4 mg/L | 1.6 mg/L | 0.1 mg/L | 0.4 mg/L | 0.4 mg/L | 0.4 mg/L | 0.4 mg/L |  |  | 0.4 mg/L |  |  | 3.1 mg/L |  | 0.8 mg/L |  |
| COc1c(N2CC[C@H](C(C)(C)N)C2)c(F)cc2c(=O)c(C(=O)O)cn(C3CC3)c12.Cl | 0.05 mg/L | 0.8 mg/L | 0.013 mg/L | 0.2 mg/L | 0.05 mg/L | 0.025 mg/L | 0.025 mg/L |  | 29 mg/kg | 0.2 mg/L | 3 mg/kg |  | 3.1 mg/L | > 500 mg/L | 0.4 mg/L |  |
| CC(C)(N)[C@H]1CCN(c2c(F)cc3c(=O)c(C(=O)O)cn(C4CC4)c3c2Cl)C1.Cl | 0.025 mg/L | 0.4 mg/L | 0.013 mg/L | 0.1 mg/L | 0.05 mg/L | 0.025 mg/L | 0.013 mg/L | 27 mg/kg | 13 mg/kg | 0.1 mg/L | 4 mg/kg | 4 mg/kg | 1.6 mg/L |  | 0.2 mg/L |  |
| CC(C)(N)[C@H]1CCN(c2nc3c(cc2F)c(=O)c(C(=O)O)cn3C2CC2)C1.Cl | 0.1 mg/L | 0.8 mg/L | 0.025 mg/L | 0.2 mg/L | 0.1 mg/L | 0.1 mg/L | 0.05 mg/L | 10 mg/kg | 32 mg/kg | 0.2 mg/L | 6 mg/kg | 3 mg/kg | 3.1 mg/L |  | 0.4 mg/L | 55 mg/kg |
| NCC1CCN(c2nc3c(cc2F)c(=O)c(C(=O)O)cn3-c2ccc(F)cc2F)C1 (stereo not drawn) | 0.05 mg/L (≈ 0.12 µM) | 0.2 mg/L (≈ 0.478 µM) | 0.013 mg/L (≈ 0.0311 µM) | 0.05 mg/L (≈ 0.12 µM) | 0.025 mg/L (≈ 0.0598 µM) | 0.025 mg/L (≈ 0.0598 µM) | 0.025 mg/L (≈ 0.0598 µM) |  |  | 0.05 mg/L (≈ 0.12 µM) |  |  | 0.4 mg/L (≈ 0.956 µM) |  | 0.1 mg/L (≈ 0.239 µM) |  |
| C[C@@H](N)C1CCN(c2nc3c(cc2F)c(=O)c(C(=O)O)cn3C2CC2)C1 (stereo partly drawn) | 0.025 mg/L (≈ 0.0694 µM) | 0.1 mg/L (≈ 0.277 µM) | 0.003 mg/L (≈ 0.00832 µM) | 0.025 mg/L (≈ 0.0694 µM) | 0.013 mg/L (≈ 0.0361 µM) | 0.013 mg/L (≈ 0.0361 µM) | 0.003 mg/L (≈ 0.00832 µM) | 2 mg/kg | 3 mg/kg | 0.05 mg/L (≈ 0.139 µM) | 1 mg/kg | 0.4 mg/kg | 0.4 mg/L (≈ 1.11 µM) | 33 mg/L (≈ 91.6 µM) | 0.05 mg/L (≈ 0.139 µM) | 30 mg/kg |
| O=C(O)c1cn(C2CC2)c2cc(N3CCNCC3)c(F)cc2c1=O [CIPROFLOXACIN] | 3.1 mg/L (≈ 9.36 µM) | 0.1 mg/L (≈ 0.302 µM) | 0.2 mg/L (≈ 0.604 µM) |  | 0.8 mg/L (≈ 2.41 µM) | 0.8 mg/L (≈ 2.41 µM) | 1.6 mg/L (≈ 4.83 µM) | 1 mg/kg | 180 mg/kg |  | 19 mg/kg | 0.3 mg/kg | 0.4 mg/L (≈ 1.21 µM) |  | 0.05 mg/L (≈ 0.151 µM) | > 100 mg/kg |
